Test results as given in ChEMBL document CHEMBL1667736, “Tirucallane triterpenoids from Cornus walteri” (J Nat Prod, 2011).

Assays:
Format in all cases: functional, cell-based
[1] = system: SK-OV-3; test: Cytotoxicity against human SKOV3 cells by SRB assay
Method in brief: (§1)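 Sulforhodamine B (SRB) cytotoxicity assay on cultured human cancer lines: A549 (non-small cell lung adenocarcinoma), SK-OV-3 (ovarian), SK-MEL-2 (skin melanoma), XF498 (CNS). Assays were run at the Korea Research Institute of Chemical Technology. Etoposide served as positive control. Potency is expressed as IC50 in µM.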

[2] = system: XF498; test: Cytotoxicity against human XF498 cells by SRB assay; method in brief: as §1
[3] = system: SK-MEL-2; test: Cytotoxicity against human SK-MEL-2 cells by SRB assay; method in brief: as §1
[4] = system: A549; test: Cytotoxicity against human A549 cells by SRB assay; method in brief: as §1

Structure (SMILES) | IC50 [1] | IC50 [2] | IC50 [3] | IC50 [4]
COC(C)(C)/C=C/C[C@H](C)[C@@H]1CC[C@]2(C)C3=CCC4C(C)(C)C(=O)CC[C@]4(C)[C@H]3CC[C@@]12C (stereo partly drawn) [(-)-LEUCOPHYLLONE] | 18 µM | 18.2 µM | 21.2 µM | 24.9 µM
COC(C)(C)/C=C/C[C@H](C)[C@@H]1CC[C@]2(C)C3=CCC4C(C)(C)[C@@H](O)CC[C@]4(C)[C@H]3CC[C@@]12C (stereo not given in full) [CORNUSALTERIN A] | 12.5 µM | 17.4 µM | 12.1 µM | 22.2 µM
COC(C)(C)/C=C/C[C@H](C)[C@@H]1CC[C@]2(C)[C@@H]3CCC4C(C)(C)C(=O)CC[C@]4(C)[C@H]3CC[C@@]12C (stereo not given in full) [CORNUSALTERIN B] | 19.2 µM | 28.7 µM | 18 µM | 28.8 µM
COC(C)(C)/C=C/C[C@H](C)[C@@H]1CC[C@]2(C)[C@@H]3CCC4C(C)(C)[C@@H](O)CC[C@]4(C)[C@H]3CC[C@@]12C (stereo not given in full) [CORNUSALTERIN C] | 16.5 µM | 17.6 µM | 11.9 µM | 23.6 µM
C=C(C)/C=C/C[C@H](C)[C@@H]1CC[C@]2(C)C3=CCC4C(C)(C)C(=O)CC[C@]4(C)[C@H]3CC[C@@]12C (stereo not given in full) [CORNUSALTERIN D] | 14.5 µM | 17.8 µM | 12.7 µM | 26.9 µM
CC(C)CCC[C@H](C)[C@@H]1CC[C@]2(C)C3=CCC4C(C)(C)C(=O)C=C[C@]4(C)[C@H]3CC[C@@]12C (stereo not given in full) [CORNUSALTERIN E] | 14.1 µM | 13.1 µM | 12.5 µM | 18.4 µM
CC(C)CCC[C@H](C)[C@@H]1CC[C@]2(C)C3=CCC4C(C)(C)C=CC(=O)[C@]4(C)[C@H]3CC[C@@]12C (stereo not given in full) [CORNUSALTERIN F] | 27.3 µM | 24.6 µM | 21.4 µM | 27 µM
CO[C@@H](C=C(C)C)C[C@H](C)[C@@H]1CC[C@]2(C)C3=CCC4C(C)(C)C(=O)CC[C@]4(C)[C@H]3CC[C@@]12C (stereo not given in full) [CORNUSALTERIN G] | 26.9 µM | 20.5 µM | 18 µM | 29.9 µM
CO[C@H](C=C(C)C)C[C@H](C)[C@@H]1CC[C@]2(C)C3=CCC4C(C)(C)C(=O)CC[C@]4(C)[C@H]3CC[C@@]12C (stereo not given in full) [CORNUSALTERIN H] | 21.4 µM | 18.6 µM | 17.7 µM | 28.5 µM
CO[C@H](C=C(C)C)C[C@H](C)[C@@H]1CC[C@]2(C)C3=CCC4C(C)(C)C(=O)CC[C@]4(C)C3=CC[C@@]12C (stereo not given in full) [CORNUSALTERIN I] | 13.5 µM | 12.3 µM | 10.4 µM | 17.6 µM
CO[C@@H](C=C(C)C)C[C@H](C)[C@@H]1CC[C@]2(C)C3=CCC4C(C)(C)[C@@H](O)CC[C@]4(C)[C@H]3CC[C@@]12C (stereo not given in full) [CORNUSALTERIN J] | 17.8 µM | 18.2 µM | 12.3 µM | 25.4 µM
CC(C)CCC[C@H](C)[C@@H]1CC[C@]2(C)[C@@H]3CC=C4C(C)(C)C(=O)C[C@@H](O)[C@]4(C)[C@H]3CC[C@@]12C [CORNUSALTERIN K] | 12.8 µM | 12 µM | 12.4 µM | 11.7 µM
CC(C)=C[C@@H]1C[C@@H]([C@@H]2CC[C@]3(C)C4=CCC5C(C)(C)C(=O)CC[C@]5(C)[C@H]4CC[C@@]23C)CO1 (stereo not given in full) [CORNUSALTERIN L] | 3.82 µM | 5.81 µM | 4.73 µM | 4.29 µM
CC(C)=C[C@H]1C[C@@H]([C@@H]2CC[C@]3(C)C4=CCC5C(C)(C)C(=O)CC[C@]5(C)[C@H]4CC[C@@]23C)CO1 (stereo not given in full) [DEOXYFLINDISSONE] | 3.64 µM | 5.1 µM | 6.07 µM | 4.02 µM
COc1cc([C@@H]2c3cc4c(cc3[C@@H](O[C@@H]3O[C@@H]5CO[C@@H](C)O[C@H]5[C@H](O)[C@H]3O)[C@H]3COC(=O)[C@H]23)OCO4)cc(OC)c1O [ETOPOSIDE] | 1.81 µM | 1.72 µM | 1.17 µM | 1.85 µM
